The target in data set [1] is Cannabinoid receptor 1 (Homo sapiens, UniProt P21554). In words: Displacement of [3H]CP55940 from recombinant human CB1 receptor expressed in HEK293 cell membranes measured after 90 mins. The method, boiled down: (§1)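 Membranes from HEK-293 cells stably expressing human recombinant CB1 (Bmax 2.5 pmol/mg protein) or CB2 (Bmax 4.7 pmol/mg protein). [3H]-CP-55,940 was used at 0.14 nM for CB1 (Kd 0.18 nM) and 0.084 nM for CB2 (Kd 0.31 nM), with increasing test concentrations, 90 min at 30 °C. Non-specific binding was set with 10 μM WIN 55212-2. Ki came from IC50 via Cheng–Prusoff; n ≥ 3, mean ± SEM. SI = CB1 Ki / CB2 Ki.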
Cannabinoid receptor 1, sequence (P21554 whole entry): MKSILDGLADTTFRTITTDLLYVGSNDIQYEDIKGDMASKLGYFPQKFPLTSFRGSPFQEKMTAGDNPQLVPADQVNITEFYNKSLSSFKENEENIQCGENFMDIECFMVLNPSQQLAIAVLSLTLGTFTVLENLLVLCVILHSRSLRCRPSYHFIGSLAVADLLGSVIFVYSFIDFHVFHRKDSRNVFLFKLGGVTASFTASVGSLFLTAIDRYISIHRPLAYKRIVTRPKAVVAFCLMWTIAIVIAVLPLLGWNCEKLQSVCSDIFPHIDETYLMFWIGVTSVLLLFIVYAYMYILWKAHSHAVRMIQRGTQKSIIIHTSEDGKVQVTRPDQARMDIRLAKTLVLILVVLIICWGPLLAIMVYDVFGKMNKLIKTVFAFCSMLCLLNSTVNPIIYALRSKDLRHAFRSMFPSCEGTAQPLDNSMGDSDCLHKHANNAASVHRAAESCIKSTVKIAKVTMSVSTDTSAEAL
A general note: Loss of bound radioactivity is the signal in a displacement assay; it reports binding, not function.

Data set [2] has as its target T1, Cannabinoid receptor 2 (Homo sapiens, UniProt P34972). Put plainly: Displacement of [3H]CP55940 from recombinant human CB2 receptor expressed in HEK293 cell membranes at 10 uM measured after 90 mins relative to control.
In data set [3] the target is Cannabinoid receptor 1 (CB1) (Homo sapiens, UniProt P21554). In words: Displacement of [3H]CP55940 from recombinant human CB1 receptor expressed in HEK293 cell membranes at 10 uM measured after 90 mins relative to control. Conditions: probe [3H]CP55940.
Cannabinoid receptor 1 (CB1), sequence (P21554 whole entry): as above
For data set [4], the target named is T1, Cannabinoid receptor 2. Put plainly: Displacement of [3H]CP55940 from recombinant human CB2 receptor expressed in HEK293 cell membranes measured after 90 mins. The method, boiled down:
as §1

The species entered for data set [5] is Homo sapiens. Put plainly: Selectivity index, ratio of Ki for displacement of [3H]CP55940 from recombinant human CB1 receptor expressed in HEK293 cell membranes to Ki for displacement of [3H]CP55940 from recombinant human CB2 receptor expressed in HEK293 cell membranes. The method, boiled down: as §1
Data set [6] concerns the target T1, Cannabinoid receptor 2. Put plainly: Antagonist/inverse agonist activity at recombinant human CB2 receptor expressed in HEK293 cell membranes assessed as increase in NKH-477-induced cAMP accumulation preincubated followed by CB2 agonist JWH-133 addition and measured after 30 mins by luminescence assay. The class given is functional, cell-based. In general terms: cAMP levels reflect the balance of adenylyl cyclase and phosphodiesterase activity.

The target of data set [7] is T1, Cannabinoid receptor 2. Put plainly: Antagonist/inverse agonist activity at recombinant human CB2 receptor expressed in HEK293 cell membranes assessed as increase in NKH-477-induced cAMP accumulation measured after 30 mins by luminescence assay. It is filed as functional, cell-based.

The source made the active and inactive calls. The calls are words filed in the database; no cut-off is given here.

T1 sequence (P34972 whole entry): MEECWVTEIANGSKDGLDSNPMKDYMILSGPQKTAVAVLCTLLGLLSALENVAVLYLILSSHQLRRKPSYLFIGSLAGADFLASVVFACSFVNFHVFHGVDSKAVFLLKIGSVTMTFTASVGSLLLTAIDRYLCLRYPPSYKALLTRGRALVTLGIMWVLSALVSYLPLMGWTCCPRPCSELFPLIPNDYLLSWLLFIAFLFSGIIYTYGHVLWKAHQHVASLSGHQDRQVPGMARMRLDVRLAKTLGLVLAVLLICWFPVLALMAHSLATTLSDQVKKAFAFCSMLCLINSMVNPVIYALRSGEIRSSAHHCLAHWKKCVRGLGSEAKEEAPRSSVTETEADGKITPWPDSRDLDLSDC

As to `Clc1ccc2c(c1)nc(Cn1nc3ccccc3n1)n2CC[C@@H]1CCCN2CCCC[C@H]12`, the Ki in data set [1] and in data set [4] was over 10 µM each time. Moreover, the inhibition in data set [2] turned out to be 10.1%. In addition, in data set [3], the inhibition at 1.5 h, 10 µM worked out at 17.6%.

As to `COc1ccc(Cc2nc3cc(C(F)(F)F)ccc3n2C[C@@H]2CCCN3CCCC[C@H]23)cc1`, the Ki in data set [1] and in data set [4] was over 10 µM each time. For the same molecule, in data set [2], the inhibition came out at 19.7%. Also, the inhibition at 1.5 h, 10 µM in data set [3] is 5.5%.

`CCN(CC)CCn1c(-c2ccc(OC)cc2)nc2cc(C(F)(F)F)ccc21`: the Ki in data set [1] and in data set [4] was over 10 µM throughout. Further, the inhibition in data set [2] came to 46.9%. Besides, in data set [3], the inhibition at 1.5 h, 10 µM is 1.95%.

For the molecule `CCN(CC)CCCn1c(Cc2ccc(OC)cc2)nc2cc(C(F)(F)F)ccc21`, the inhibition constant Ki in data set [1] and in data set [4] was over 10 µM in each case. In data set [2], the inhibition is 16.8%. In data set [3], the inhibition at 1.5 h, 10 µM stood at 19.2%.

On to `COc1ccc(Cc2nc3cc(C(C)=O)ccc3n2C[C@@H]2CCCN3CCCC[C@H]23)cc1`, for which the Ki in data set [1] and in data set [4] was over 10 µM throughout. Also, the inhibition in data set [2] stood at 15.6%. In addition, in data set [3], the inhibition at 1.5 h, 10 µM was 47.6%.

Turning to `COCCn1c(Cc2ccc(Cl)c(Cl)c2)nc2cc(C(F)(F)F)ccc21`, the Ki in data set [1] was over 10 µM; in data set [4], 10 µM. For the same molecule, the inhibition in data set [2] was determined as 53.8%. Further, the inhibition at 1.5 h, 10 µM in data set [3] amounted to 41.4%. The Ratio Ki in data set [5] is over 1.

Regarding `CCN(CC)CCCn1c(Cn2nc3ccccc3n2)nc2cc(C(C)=O)ccc21`, the Ki in data set [1] and in data set [4] was over 10 µM in each case. Besides, in data set [2], the inhibition is 17.5%. In addition, in data set [3], the inhibition at 1.5 h, 10 µM came to 15%.

In the case of `CCCCn1c(Cc2ccc(Cl)c(Cl)c2)nc2cc(C(F)(F)F)ccc21`, the Ki was found to be 10 µM in data set [1] and 0.37 µM in data set [4]. In addition, the result in data set [6] and in data set [7] was Active. For the same molecule, the inhibition in data set [2] came out at 94.3%. Also, the inhibition at 1.5 h, 10 µM in data set [3] amounted to 53.9%. Moreover, the Ratio Ki in data set [5] was 27.

The term Ki denotes the equilibrium dissociation constant of an inhibitor or competing ligand from its target. One may read the inhibition as the share of the control response that was lost under treatment.

Source of the values: ChEMBL document CHEMBL4368878 (Medchemcomm, 2018).
